Data on 15 molecules can be found in PubChem BioAssay.

Active and inactive are the calls of the source.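 Rule for the calls, unless noted: active = GFP response above 150% of the DMSO level; inconclusive = fewer than 70 events counted for a yeast strain; inactive = the rest.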

A short description of test [1]: hit retest on RPL19A-GFP reporter strain – cell-based, S. cerevisiae, flow cytometry, cherry picks, mother/daughter gates, confirmation (AID 2270;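 active = GFP response below 50% of the DMSO control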). Particulars: 3 h, at 10 µM, stronger effect = lower value, 100 = same GFP as DMSO wells.
A short description of test [2]: yeast TOR pathway reporter LAP4-GFP change – cell-based, cherry picks, flow cytometry, mother/daughter gates, confirmation (AID 2271;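 active = GFP response above 150% of the DMSO control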;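 note: ratio of sample to DMSO plate mean so 100% equals DMSO level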). Particulars: S. cerevisiae LAP4-GFP strain, 3 h, at 10 µM, stronger effect = higher value, 100 means same as DMSO control. The essentials: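 System – GFP-fusion yeast strain · Amount – 0.2 OD600 cells · Buffer or medium – SC growth medium · Dosing – single test-compound dose, 10 µM final · Schedule – 3 h treatment at 30 °C with rotation · Detection – GFP by flow cytometry · Read-out – per-gate (all, mother, daughter) GFP response vs DMSO · Benchmarks – positive rapamycin (400 ng/mL), negative DMSO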

A short description of test [3]: TOR pathway reporter MEP2-GFP, retest of hits – S. cerevisiae, flow cytometry GFP, cherry picks, confirmation (AID 2272;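 active = GFP response above 150% of the DMSO control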;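 note: ratio of well signal to plate DMSO mean so 100% equals DMSO level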). Particulars: S. cerevisiae MEP2-GFP strain, 3 h, at 10 µM, stronger effect = higher value.
Test [4] can be described thus: yeast AGP1-GFP fluorescence change, single-dose – cell-based, flow cytometry, S. cerevisiae, cherry picks, confirmation (AID 2273).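 Note: median GFP channel fluorescence over the whole cell population gate.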 Particulars: S. cerevisiae AGP1-GFP strain, 3 h, at 10 µM.
Test [5] can be described thus: TOR pathway CIT2 reporter hit retest – S. cerevisiae, GFP fusion, cherry picks, mother/daughter gates, confirmation (AID 2274). Particulars: S. cerevisiae CIT2-GFP strain, flow cytometry, 3 h, at 10 µM, stronger effect = higher value.
Where [6] appears, read: measured here: daughter cell gate.
The mark [7] stands for this setting: measured here: mother cell gate.
[8] abbreviates: measured here: daughter cell gate response.
The mark [9] stands for this setting: measured here: mother cell gate response.

For `COc1cc(/C=C/C(=O)c2c(O)ccc3c(C)cc(=O)oc23)ccc1O`, the GFP response vs DMSO in test [1] was 95% (inactive); in test [1] (setting [6]) it was 94.4%; in test [1] (setting [7]), 95.8%; in test [3] it was 98.3% (inactive). For the same molecule, the results for the GFP response relative to DMSO in test [2], in test [2] (setting [8]) and in test [2] (setting [9]) were 124% (inactive), 120% and 130%, respectively. The GFP response, % of DMSO in test [4] is 92.5% (inactive); in test [5], 96.9% (inactive); in test [5] (setting [6]), 101%; in test [5] (setting [7]), 93.8%.
With `Cc1nc(C)c(-c2csc(NCCc3ccccc3)n2)s1`, the GFP response vs DMSO in test [1] is 96.7% (inactive); in test [1] (setting [6]), 96.4%; in test [1] (setting [7]) it was 95.9%; in test [3] it was 112% (inactive). In addition, the GFP response relative to DMSO is 112% (inactive) in test [2], 105% in test [2] (setting [8]) and 113% in test [2] (setting [9]). Further, the GFP response, % of DMSO was 96.6% (inactive) in test [4], 108% (inactive) in test [5], 110% in test [5] (setting [6]) and 107% in test [5] (setting [7]).
For `COC(=O)c1ccc(NC(=O)c2nc(S(=O)(=O)Cc3cccc(C)c3)ncc2Cl)cc1`, the GFP response vs DMSO was 98.4% (inactive) in test [1], 96.1% in test [1] (setting [6]), 98.7% in test [1] (setting [7]) and 100% (inactive) in test [3]. Besides, the GFP response relative to DMSO in test [2] was 103% (inactive); in test [2] (setting [8]), 102%; in test [2] (setting [9]) it was 106%. Further, the GFP response, % of DMSO in test [4] was 95.7% (inactive); in test [5], 88.7% (inactive); in test [5] (setting [6]), 88.3%; in test [5] (setting [7]), 86.9%.
As to `Cc1ccc(NN2C(=O)C=C(c3ccc(Cl)cc3)C2=O)cc1`, the GFP response vs DMSO was 83.9% (inactive) in test [1], 87.1% in test [1] (setting [6]), 74.3% in test [1] (setting [7]) and 111% (inactive) in test [3]. Also, the GFP response relative to DMSO was 289% (active) in test [2], 117% in test [2] (setting [8]) and 280% in test [2] (setting [9]). Also, the GFP response, % of DMSO in test [4] is 91.3% (inactive); in test [5] it was 96.9% (inactive); in test [5] (setting [6]), 91.7%; in test [5] (setting [7]), 83.1%.
For `COc1ccccc1-c1nnc(NC(=O)c2ccc3c(c2)OCO3)s1`, the GFP response vs DMSO is 106% (inactive) in test [1], 104% in test [1] (setting [6]), 108% in test [1] (setting [7]) and 97.8% (inactive) in test [3]. Besides, the results for the GFP response relative to DMSO in test [2], in test [2] (setting [8]) and in test [2] (setting [9]) were 85.4% (inactive), 84.8% and 89%, respectively. Further, the GFP response, % of DMSO was 98.5% (inactive) in test [4], 100% (inactive) in test [5], 101% in test [5] (setting [6]) and 99.8% in test [5] (setting [7]).
For `N#C/C(=C\c1c(N2CCCCCC2)nc2ccccn2c1=O)C(=O)NC1CCS(=O)(=O)C1` (stereo not given), the GFP response vs DMSO is 99.9% (inactive) in test [1], 101% in test [1] (setting [6]), 99.7% in test [1] (setting [7]) and 116% (inactive) in test [3]. In addition, the values for the GFP response relative to DMSO in test [2], in test [2] (setting [8]) and in test [2] (setting [9]) were 105% (inactive), 107% and 103%, respectively. The GFP response, % of DMSO in test [4] is 98.7% (inactive); in test [5], 109% (inactive); in test [5] (setting [6]), 111%; in test [5] (setting [7]) it was 108%.
Regarding `CCCc1[nH]nc2c1C(c1ccc(OC)c(CSC3=NCCS3)c1)C(C#N)=C(N)O2` (stereo not given), the GFP response vs DMSO in test [1] is 96.8% (inactive); in test [1] (setting [6]), 97.3%; in test [1] (setting [7]), 97.6%; in test [3] it was 97.5% (inactive). In addition, the values for the GFP response relative to DMSO in test [2], in test [2] (setting [8]) and in test [2] (setting [9]) were 109% (inactive), 109% and 107%, respectively. In addition, the GFP response, % of DMSO in test [4] was 105% (inactive); in test [5], 95% (inactive); in test [5] (setting [6]), 94.6%; in test [5] (setting [7]), 94.5%.
Regarding `CCN1C(=O)/C(=C\C(=O)c2cccs2)c2cc(Br)ccc21`, the GFP response vs DMSO is 97.6% (inactive) in test [1], 96.7% in test [1] (setting [6]), 97.2% in test [1] (setting [7]) and 104% (inactive) in test [3]. The GFP response relative to DMSO is 144% (inactive) in test [2], 128% in test [2] (setting [8]) and 140% in test [2] (setting [9]). Moreover, the GFP response, % of DMSO is 94.5% (inactive) in test [4], 99.3% (inactive) in test [5], 104% in test [5] (setting [6]) and 92.1% in test [5] (setting [7]).
Turning to `Nc1cccnc1S(=O)(=O)c1ccccc1`, the GFP response vs DMSO was 98.8% (inactive) in test [1], 97.8% in test [1] (setting [6]), 100% in test [1] (setting [7]) and 100% (inactive) in test [3]. Besides, the GFP response relative to DMSO in test [2] was 93.8% (inactive); in test [2] (setting [8]) it was 94.1%; in test [2] (setting [9]) it was 95.2%. The GFP response, % of DMSO in test [4] is 98.5% (inactive); in test [5] it was 99.1% (inactive); in test [5] (setting [6]), 99.7%; in test [5] (setting [7]), 97.7%.
With `CC(=O)Oc1ccc(/C=c2\sc3ncnn3c2=O)cc1`, the GFP response vs DMSO in test [1] is 100% (inactive); in test [1] (setting [6]), 102%; in test [1] (setting [7]) it was 97.8%; in test [3], 101% (inactive). Further, the GFP response relative to DMSO in test [2] is 123% (inactive); in test [2] (setting [8]), 122%; in test [2] (setting [9]), 125%. In addition, the GFP response, % of DMSO in test [4] is 98.8% (inactive); in test [5], 100% (inactive); in test [5] (setting [6]) it was 103%; in test [5] (setting [7]) it was 96%.
As for `O=C(/C=C/c1ccc(O)cc1)c1ccc(O)cc1O`, the GFP response vs DMSO in test [1] is 93.7% (inactive); in test [1] (setting [6]) it was 92.9%; in test [1] (setting [7]) it was 94.6%; in test [3] it was 102% (inactive). Besides, the GFP response relative to DMSO in test [2] is 96.7% (inactive); in test [2] (setting [8]), 97.6%; in test [2] (setting [9]), 96.1%. For the same molecule, the GFP response, % of DMSO is 109% (inactive) in test [4], 103% (inactive) in test [5], 103% in test [5] (setting [6]) and 102% in test [5] (setting [7]).
Take `COc1cccc2c1Oc1ncccc1N(C(=O)CCC(=O)NCc1ccc(F)cc1)C2`: the GFP response vs DMSO in test [1] was 98% (inactive); in test [1] (setting [6]) it was 98.1%; in test [1] (setting [7]) it was 98.2%; in test [3] it was 102% (inactive). The figures for the GFP response relative to DMSO in test [2], in test [2] (setting [8]) and in test [2] (setting [9]) were 101% (inactive), 101% and 99.3%, respectively. In addition, the GFP response, % of DMSO in test [4] was 96.6% (inactive); in test [5] it was 105% (inactive); in test [5] (setting [6]), 105%; in test [5] (setting [7]), 104%.
As for `C=CCn1c(=O)c(C(=O)Nc2ccccc2O)c(O)c2ccccc21`, the GFP response vs DMSO in test [1] is 99.8% (inactive); in test [1] (setting [6]), 98.9%; in test [1] (setting [7]), 101%; in test [3], 105% (inactive). Besides, the results for the GFP response relative to DMSO in test [2], in test [2] (setting [8]) and in test [2] (setting [9]) were 108% (inactive), 106% and 106%, respectively. Besides, the GFP response, % of DMSO is 98.7% (inactive) in test [4], 104% (inactive) in test [5], 105% in test [5] (setting [6]) and 102% in test [5] (setting [7]).
As for `CCOc1cc(-c2nc3cc(C)ccn3c2NCC2CCCO2)ccc1O` (stereo not given), the GFP response vs DMSO in test [1] was 103% (inactive); in test [1] (setting [6]) it was 105%; in test [1] (setting [7]), 101%; in test [3] it was 103% (inactive). Also, the figures for the GFP response relative to DMSO in test [2], in test [2] (setting [8]) and in test [2] (setting [9]) were 88.2% (inactive), 91.3% and 87.3%, respectively. Also, the GFP response, % of DMSO is 97.9% (inactive) in test [4], 104% (inactive) in test [5], 108% in test [5] (setting [6]) and 104% in test [5] (setting [7]).
`O=[N+]([O-])c1cccc(/C=N/Nc2ncc(Br)cn2)c1`: the GFP response vs DMSO in test [1] is 90.9% (inactive); in test [1] (setting [6]) it was 88.5%; in test [1] (setting [7]) it was 90.6%; in test [3], 128% (inactive). In addition, the GFP response relative to DMSO in test [2] is 129% (inactive); in test [2] (setting [8]), 121%; in test [2] (setting [9]), 132%. Moreover, the GFP response, % of DMSO in test [4] is 137% (inactive); in test [5] it was 86.1% (inactive); in test [5] (setting [6]), 86.9%; in test [5] (setting [7]) it was 83.7%.
